Results from ChEMBL document CHEMBL1146217, “Growth inhibition of Mycobacterium bovis, Mycobacterium tuberculosis and Mycobacterium avium in vitro: effect of 1-beta-D-2'-arabinofuranosyl and 1-(2'-deoxy-2'-fluoro-beta-D-2'-ribofuranosyl) pyrimidine nucleoside analogs” (J Med Chem, 2007).
≈ marks a conversion by molar mass, not a printed value.

Legend:
Type in all cases: functional
Details in all cases: variant bovis BCG
[1] = system: Mycobacterium tuberculosis; assay: Antimycobacterial activity against Mycobacterium bovis BCG at 100 ug/mL by microplate Alamar blue assay
Procedure, shortened: (§1)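 MABA with M. bovis BCG, M. tuberculosis H37Ra or M. avium ATCC 25291. DMSO stocks (10 mg/mL) diluted in 7H9GC; final inoculum 2.5 × 10⁵ CFU/mL. Incubated 6 days, then alamar blue plus Tween 80 added and read by fluorescence after about 24 h. […]. Tested in triplicate at 100, 50, 10 and 1 µg/mL; two experiments, mean reported.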

[2] = system: Mycobacterium tuberculosis; assay: Antimycobacterial activity against Mycobacterium bovis BCG at 1ug/mL by microplate Alamar blue assay; procedure, shortened: as §1
[3] = system: Mycobacterium tuberculosis; assay: Antimycobacterial activity against Mycobacterium bovis BCG at 10 ug/mL by microplate Alamar blue assay; procedure, shortened: as §1
[4] = system: Mycobacterium tuberculosis; assay: Antimycobacterial activity against Mycobacterium bovis BCG at 50 ug/mL by microplate Alamar blue assay; procedure, shortened: as §1
[5] = system: Mycobacterium tuberculosis; assay: Antimycobacterial activity against Mycobacterium bovis BCG by microplate Alamar blue assay
Procedure, shortened: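 Same alamar blue microplate setup (7H9GC, 2.5 × 10⁵ CFU/mL, 6 days, then dye read after about 24 h), using 2-fold compound dilutions. MIC90 is the lowest concentration giving about 90% inhibition relative to bacteria-only wells after background subtraction. Visual MIC is the lowest concentration preventing the blue-to-pink change.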

Row | SMILES | inhibition at 100 µg/mL [1] [%] | inhibition at 1 µg/mL [2] [%] | inhibition at 10 µg/mL [3] [%] | inhibition at 50 µg/mL [4] [%] | MIC90 [5] [µg/mL]
1 | Cc1cn([C@@H]2O[C@H](CO)[C@@H](O)[C@@H]2O)c(=O)[nH]c1=S | 0 | – | – | – | –
2 | CCCCCCCCCCC#Cc1cn([C@@H]2O[C@H](CO)[C@@H](O)[C@@H]2O)c(=O)[nH]c1=O | 100 | 75 | 100 | 100 | 1 (≈ 2.45 µM)
3 | CCOC(=O)/C=C/c1cn([C@@H]2O[C@H](CO)[C@@H](O)[C@H]2F)c(=O)[nH]c1=O | 0 | – | – | – | –
4 | O=C(O)/C=C/c1cn([C@@H]2O[C@H](CO)[C@@H](O)[C@@H]2O)c(=O)[nH]c1=O | 0 | – | – | – | –
5 | CCOC(=O)/C=C/c1cn([C@@H]2O[C@H](CO)[C@@H](O)[C@@H]2O)c(=O)[nH]c1=O | 0 | – | – | – | –
6 | CCOC(=O)C(Cl)C(O)c1cn([C@@H]2O[C@H](CO)[C@@H](O)[C@H]2F)c(=O)[nH]c1=O (some centres not stated) | 0 | – | – | – | –
7 | O=C(O)C(I)C(O)c1cn([C@@H]2O[C@H](CO)[C@@H](O)[C@H]2F)c(=O)[nH]c1=O (some centres not stated) | 0 | – | – | – | –
8 | COC(CI)c1cn([C@@H]2O[C@H](CO)[C@@H](O)[C@@H]2O)c(=O)[nH]c1=O (some centres not stated) | 0 | – | – | – | –
9 | O=c1[nH]c(=O)n([C@@H]2O[C@H](CO)[C@@H](O)[C@@H]2O)cc1Cl | 0 | – | – | – | –
10 | O=c1[nH]c(=O)n([C@@H]2O[C@H](CO)[C@@H](O)[C@@H]2O)cc1C(O)C(Cl)Cl (some centres not stated) | 0 | – | – | – | –
11 | O=c1[nH]c(=O)n([C@@H]2O[C@H](CO)[C@@H](O)[C@@H]2O)cc1C(O)C(Br)Br (some centres not stated) | 0 | – | – | – | –
12 | CCCCCCCCCCCCC#Cc1cn([C@@H]2O[C@H](CO)[C@@H](O)[C@H]2F)c(=O)[nH]c1=O | 100 | – | 50 | 100 | 10 (≈ 22.8 µM)
13 | CCCCCCCCC#Cc1cn([C@@H]2O[C@H](CO)[C@@H](O)[C@@H]2O)c(=O)[nH]c1=O | 100 | – | 30 | 50 | 100 (≈ 263 µM)
14 | CCCCCCCCCCCCC#Cc1cn([C@@H]2O[C@H](CO)[C@@H](O)[C@@H]2O)c(=O)[nH]c1=O | 100 | – | 50 | 100 | 10 (≈ 22.9 µM)
15 | CCCc1ccc(C#Cc2cn([C@@H]3O[C@H](CO)[C@@H](O)[C@@H]3O)c(=O)[nH]c2=O)cc1 | 100 | – | – | 50 | 100 (≈ 259 µM)
16 | CCOC(=O)C(Br)C(O)c1cn([C@@H]2O[C@H](CO)[C@@H](O)[C@H]2F)c(=O)[nH]c1=O (some centres not stated) | 0 | – | – | – | –

Row | SMILES | inhibition at 100 µg/mL [1] [%] | inhibition at 1 µg/mL [2] [%] | inhibition at 10 µg/mL [3] [%] | inhibition at 50 µg/mL [4] [%] | MIC90 [5] [µg/mL]
17 | O=c1[nH]c(=O)n([C@@H]2O[C@H](CO)[C@@H](O)[C@H]2F)cc1Br | 0 | – | – | – | –
18 | CCCCCCCCCCCC#Cc1cn([C@@H]2O[C@H](CO)[C@@H](O)[C@H]2F)c(=O)[nH]c1=O | 100 | 90 | 100 | 100 | 1 (≈ 2.36 µM)
19 | O=c1[nH]c(=O)n([C@@H]2O[C@H](CO)[C@@H](O)[C@@H]2O)cc1Br | 0 | – | – | – | –
20 | O=C(O)/C=C/c1cn([C@@H]2O[C@H](CO)[C@@H](O)[C@H]2F)c(=O)[nH]c1=O | 0 | – | – | – | –
21 | O=c1[nH]c(=O)n([C@@H]2O[C@H](CO)[C@@H](O)[C@H]2F)cc1Cl | 50 | – | – | 50 | –
22 | CO[C@H]1/C=C/O[C@@]2(C)Oc3c(C)c(O)c4c(O)c(c(/C=N/N5CCN(C)CC5)c(O)c4c3C2=O)NC(=O)/C(C)=C\C=C\[C@H](C)[C@H](O)[C@@H](C)[C@@H](O)[C@@H](C)[C@H](OC(C)=O)[C@@H]1C [RIFAMPIN] | – | – | – | – | 0.5 (≈ 0.608 µM)
23 | CCCCCCCCC#Cc1cn([C@@H]2O[C@H](CO)[C@@H](O)[C@H]2F)c(=O)[nH]c1=O | 100 | 30 | 50 | 75 | 50 (≈ 131 µM)
24 | Cc1cn([C@@H]2O[C@H](CO)[C@@H](O)[C@H]2F)c(=O)[nH]c1=S | 25 | – | – | – | –
25 | CCCCCCCCCCC#Cc1cn([C@@H]2O[C@H](CO)[C@@H](O)[C@H]2F)c(=O)[nH]c1=O | 100 | 70 | 100 | 100 | 1 (≈ 2.44 µM)
26 | O=c1[nH]c(=S)ccn1[C@@H]1O[C@H](CO)[C@@H](O)[C@H]1F | 25 | – | – | – | –
27 | O=c1[nH]c(=S)ccn1[C@@H]1O[C@H](CO)[C@@H](O)[C@@H]1O | 0 | – | – | – | –
28 | CCCCCC#Cc1cn([C@@H]2O[C@H](CO)[C@@H](O)[C@@H]2O)c(=O)[nH]c1=O | 25 | – | – | – | –
29 | CCCCCCCCCCCC#Cc1cn([C@@H]2O[C@H](CO)[C@@H](O)[C@@H]2O)c(=O)[nH]c1=O | 100 | – | 50 | 100 | 10 (≈ 23.7 µM)
30 | CCCCCC#Cc1cn([C@@H]2O[C@H](CO)[C@@H](O)[C@H]2F)c(=O)[nH]c1=O | 50 | – | – | – | –
31 | O=c1[nH]c(=O)n([C@@H]2O[C@H](CO)[C@@H](O)[C@@H]2O)cc1C(O)CI (some centres not stated) | 0 | – | – | – | –
